The text below walks through data of publication PMC8791645 (Advanced therapeutics, 2021).

Like-named read-outs stand apart in the source and are kept apart here.

For data set [1], the system named is M9-ENL1 cells. Description: MTT cell viability assay with M9-ENL1 cells. The format is cell-based.
Data set [2] concerns MV411 cells. Nature of the data set: alamarBlue cell viability. The class given is cell-based.
A short description of data set [3]: Serum stability of MCL analogs. The format is in vitro ADME, mouse.
Data set [4] can be described thus: Drug release from PSMA-b-PS based NPs. The format is physicochemical. The conditions noted are these: for release half-life from NPs: PSMA-b-PS NPs, PBS pH 7.4, 37 °C. Summed up: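 Loaded NPs dialysed (6–8 kDa MWCO) against phosphate-buffered saline, pH 7.4, 37 °C. Aliquots taken at 0, 1, 2, 4, 6, 8, 24, 48 and 72 h, with sink medium replaced at 2, 8, 24 and 48 h. Each aliquot mixed with an equal volume of methanol and analysed by C18 HPLC with 210 nm detection.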

A short description of data set [5]: Drug loading capacity in PSMA-b-PS NPs. The class given is physicochemical. Conditions: mg drug loaded/mg NPs × 100, PSMA-b-PS NPs. The method in brief: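 Test compounds in chloroform (3 mg mL−1) stirred with aqueous NPs at 1:3 drug:NP weight ratio, left uncovered overnight to evaporate solvent (acetone in some runs). Insoluble drug removed by two 4000 rpm spins, and unloaded drug by 100 000 MWCO centrifugal filtration (2000 rpm, 10 min). Quantified by C18 reversed-phase HPLC at 210 nm against methanol standards. LC = mg drug loaded/mg NPs × 100.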

With `C=C1C(=O)O[C@H]2[C@H]1CCC(C)=C1[C@H](OC(=O)c3ccc(C(F)(F)F)cc3)C[C@@](C)(O)[C@@H]12` [MCL-13], the CC50 is 1.8 ± 1 µM in data set [1] and 1.8 ± 0.7 µM in data set [2].

`C=C1C(=O)O[C@H]2[C@H]1CCC(COC(=O)c1cc(C(F)(F)F)cc(C(F)(F)F)c1)=C1CC[C@@](C)(O)[C@@H]12` [MCL-19]: the hydrolysis in data set [3] (free compound, 24 h incubation in both 50% and 100% serum) is 80–90%. In data set [3] (free drug, 50% serum), the “degradation half-life in serum” value worked out at 18 min. In data set [3] (free drug, 50% serum, after 8 h of incubation), this compound came in with an intact compound of 7 ± 2%. The results for the CC50 in data set [1] and in data set [2] were 4.1 ± 1.1 µM and 1.7 ± 0.9 µM, respectively. Besides, the “release half-life from NPs” value in data set [4] worked out at 540 min. In addition, in data set [4] (from 0–8 h), the “release rate from NPs” value was found to be 5.7 h⁻¹.

On to `C=C1C(=O)O[C@H]2[C@H]1CCC(C)=C1CC[C@@](C)(O)[C@@H]12` [MCL, Micheliolide, reference compound], for which the “loading capacity (LC)” value in data set [5] was “≈ 14%”. Also, the CC50 in data set [1] (M9-ENL1, 24 h, read-out: LC50 M9-ENL1) worked out at 15.4 ± 1.1 µM; in data set [2] (Homo sapiens, MV4-11, 24 h, read-out: LC50 MV-411) it was 5.6 ± 2.8 µM. For the same compound, in data set [4], the “release half-life from NPs” value worked out at 19.8 min.
